# From ChEMBL document CHEMBL3259541, “Synthesis and biological evaluation of antimetastatic agents predicated upon dihydromotuporamine C and its carbocyclic derivatives” (J Med Chem, 2014)
# What was measured:
# CHO-MG = assay: Cytotoxicity against polyamine transporter deficient CHO-MG cells assessed as cell growth after 48 hrs incubation by MTS assay in presence of 1 mM aminoguanidine; type: ADME, cell-based; details: Cricetulus griseus
# Outline: (§1)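 CHO and polyamine-transport-deficient CHO-MG* cells pretreated 24 h with 1 mM aminoguanidine, then exposed to compound for 48 h at 37 °C. Triplicate. IC50 taken as 50% growth inhibition. PTS selectivity expressed as the CHO-MG*/CHO IC50 ratio.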
# CHO = assay: Cytotoxicity against CHO cells assessed as cell growth after 48 hrs incubation by MTS assay in presence of 1 mM aminoguanidine; type: cell-based; details: Cricetulus griseus; outline: as §1
# [1] = Cytotoxicity against human L3.6PL cells assessed as inhibition of cell growth after 48 hrs incubation by MTS assay in presence of 250 uM aminoguanidine treated 24 hrs prior compound addition; type: functional, cell-based; details: for IC50: Homo sapiens, L3.6pl
# Outline: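 L3.6pl cells pretreated 24 h with 250 μM aminoguanidine, then incubated with compound for 48 h at 37 °C. Triplicate. IC50 is the concentration giving 50% growth inhibition and IC5 the concentration giving 5% inhibition, both versus untreated control.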
# polyamine transporter = assay: Selectivity ratio of IC50 for polyamine transporter deficient CHO-MG cells to IC50 for CHO cells by MTS assay; type: ADME, cell-based, Cricetulus griseus; details: chinese hamster, polyamine transporter deficient CHO-MG cells and CHO cells; read-out: Ratio IC50; outline: as §1
# [2] = Antimigratory activity against human L3.6PL cells assessed as cell migration inhibition at 0.6 uM after 48 hrs incubation by wound healing assay in presence of 250 uM aminoguanidine treated 24 hrs prior compound addition; type: functional
# [3] = Antimigratory activity against human L3.6PL cells assessed as cell migration inhibition at 2 uM after 48 hrs incubation by wound healing assay in presence of 250 uM aminoguanidine treated 24 hrs prior compound addition; type: functional
# [4] = Antimigratory activity against human L3.6PL cells assessed as cell migration inhibition at 1 uM after 48 hrs incubation by wound healing assay in presence of 250 uM aminoguanidine treated 24 hrs prior compound addition; type: functional
# L3.6pl = assay: Antimigratory activity against human L3.6PL cells assessed as cell migration inhibition after 48 hrs incubation by wound healing assay in presence of 250 uM aminoguanidine treated 24 hrs prior compound addition; type: functional, cell-based
Structure (SMILES),IC50 (CHO-MG) [µM],IC50 (CHO) [µM],IC5 [1] [µM],IC50 [1] [µM],selectivity ratio (polyamine transporter),inhibition (INH) [2] [%],inhibition (INH) [3] [%],inhibition (INH) [4] [%],inhibition (L3.6pl)
Cl.NCCCNCCCNC1CCCCCCCCCCCCCC1,5.95,2.84,2,2.8,2.1,19.3,32.9,,
Cl.NCCCCNCCCCN1CCCCCCCCCCCCCC1,4.67,4.38,1,1.8,1,16.7,,29.6,
Cl.NCCCCNCCCCNCC1CCCCCCCCCCCCCC1,45.5,47.8,40,48.7,1,,,,Dose-dependent effect
Cl.NCCCCNCCCCNC1CCCCCCCCCCCCCC1,5.18,4.53,2,2.8,1,,,,
